High-throughput results deposited in PubChem BioAssay by The Scripps Research Institute Molecular Screening Center.
In the library only some 1.7% were active in any assay of this set; here they are far more common.
M1 ag parental: nonselective activator or artifact in parental CHO-K1 cells; Fluo-8 calcium fluorescence; scaled to maximal ATP response, vehicle zero; AID 602248; activation, % at 3 µM; 360,000 compounds, 0.48% hits; in the data active = activation above about 15%;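 note: untransfected CHO-K1 host cells lacking M1 receptor as counterscreen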
CHRM5 antagonist: blocks acetylcholine activation of human M5 receptor; P08912; inhibition, % at 3 µM; 360,000 compounds, 0.59% hits; CHO-hM5 cells, Fluo-8 calcium fluorescence, ACh EC80; AID 624040;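 active = inhibition above a per-plate cutoff, the mean of that plate's test compounds plus 3 SD, cut at about 27% in these data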;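 note: 0% = acetylcholine EC80 with DMSO and 100% = DMSO without agonist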
Target sequence (P08912 whole entry, looked up): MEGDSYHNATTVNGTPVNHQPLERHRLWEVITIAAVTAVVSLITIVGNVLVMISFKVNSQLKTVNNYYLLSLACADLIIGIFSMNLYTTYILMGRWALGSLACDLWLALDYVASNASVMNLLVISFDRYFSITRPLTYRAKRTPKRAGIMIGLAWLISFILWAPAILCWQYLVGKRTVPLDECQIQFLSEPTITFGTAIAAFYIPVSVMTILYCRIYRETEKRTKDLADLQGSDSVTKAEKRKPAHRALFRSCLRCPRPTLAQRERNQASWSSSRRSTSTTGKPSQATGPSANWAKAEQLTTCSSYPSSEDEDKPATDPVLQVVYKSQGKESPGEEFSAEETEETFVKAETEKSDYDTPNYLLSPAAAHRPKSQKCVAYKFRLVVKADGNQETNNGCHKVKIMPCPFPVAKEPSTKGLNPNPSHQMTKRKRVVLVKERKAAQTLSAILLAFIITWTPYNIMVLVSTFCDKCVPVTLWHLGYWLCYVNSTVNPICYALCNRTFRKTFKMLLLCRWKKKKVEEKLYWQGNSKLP
CHO-K1 Ca antag: nonselective inhibitor or artifact in parental CHO-K1 cells; ATP-induced calcium, Fluo-8 fluorescence; inhibition, % at 3 µM; 360,000 compounds, 0.6% hits;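 active = inhibition above a per-plate cutoff, the plate's mean sample inhibition plus 3 SD, cut at about 24% in these data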;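 note: 0% = DMSO plus EC80 ATP and 100% = DMSO alone without ATP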
CHO-K1 Ca PAM: counter-screen for M1 PAMs: effect in parental CHO-K1 cells. activation, % at 3 µM. 360,000 compounds, 0.02% hits. ATP EC20, Fluo-8 calcium fluorescence; 0% at ATP EC20, 100% at ATP max;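 active = activation above the run cutoff, the mean activation of all test compounds plus 3 SD, cut at about 40% in these data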;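 note: peak over basal fluorescence ratio in a 140 s read after ATP addition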
CHRM5 agonist: agonists of human muscarinic M5 receptor (CHRM5); P08912; CHO-K1 hM5 cells, Fluo-8 calcium fluorescence; 0% DMSO wells, 100% maximal acetylcholine response; activation, % at 3 µM; 360,000 compounds, 0.19% hits; AID 624037;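 active = activation above the run's mean over test compounds plus 3 SD, cut at about 23% in these data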;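 note: signal is peak over basal fluorescence ratio across the kinetic read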
CHRM5 PAM: CHRM5 positive allosteric modulation | activation, % at 3 µM | CHO-K1 hM5, Fluo-8 calcium, ACh EC20 PAM; 0% = ACh EC20, 100% = ACh EC100 | 360,000 compounds, 0.3% hits;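 active = activation above the run cutoff, the mean activation of all test compounds plus 3 SD, cut at about 18% in these data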
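Replicates: One well per compound, no replicates | System: Human M5 receptor in CHO-K1 cells | Benchmarks: Low control EC20 acetylcholine (0%), high control EC100 acetylcholine (100%) | Probe or stimulus: Acetylcholine, EC20 level | Times: Fluo-8 loading 80 min at 37 °C plus 30 min room temperature | Signal: Intracellular calcium via Fluo-8 fluorescence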
An asterisk follows results filed as active; ! = not confirmed by another sample.

SMILES	M1 ag parental	CHRM5 antagonist	CHO-K1 Ca antag	CHO-K1 Ca PAM	CHRM5 agonist	CHRM5 PAM
COC(=O)C1CCN(c2cc(=O)n(Cc3ccc(F)cc3)c(=O)[nH]2)CC1	0.4	-7.7	-3.8	14.5	3.4	0.7
CCOc1cc(C(=O)N2CCCC2)cc(OCC)c1OCC	-0.5	2.1	26.5*	-6.9	-1.5	-4.3
O=S(=O)(Nc1ccccc1-c1ccccc1)c1ccccc1	0.5	15.5	-22.9	21.3	-6.3	-7.8
Cc1cccc(CNC(=O)CCCn2nc(C)c3c(C)n(-c4ccccc4)nc3c2=O)c1	-0.3	12.6	-22.9	-8.4	-7.7	-5.1
COC(=O)C(NC(=O)C(CC(C)C)NC(=O)C1CCC(C)CC1)C(C)C (stereo unspecified)	-0.2	36.0*	11.3	-5.0	2.5	35.6*
CC(C)(C)CN1C(N)=NC[C@@H]1Cc1ccccc1	0.5	9.3	-7.3	4.2	-8.2	0.8
COCCn1c(COC)nc2ccccc21	-0.3	2.9	-1.7	-4.1	-2.4	5.4
CCn1cc(C(=O)NCCCN2CC(C)CC(C)C2)c2cc(OC)c(OC)cc2c1=O (stereo unspecified)	0.1	0.8	-5.0	13.3	-4.6	8.9
CS(=O)Cc1cc(Oc2ccccc2)nc(-c2ccncc2)n1 (stereo unspecified)	-0.1	-5.0	3.9	0.9	-0.8	1.2
CCNc1nc(Nc2ccc(C)c(Cl)c2)c2cnn(C)c2n1	-0.2	-1.8	-19.5	20.9	-3.4	-1.8
Cc1cc(C)nc(/N=C(\N)Nc2ccc(CC(=O)OC(C)C)cc2)n1	37.5*	41.7*	44.6*	-31.0	30.7*	-34.6
O=C1CSC(=S)N1/N=C/c1ccc(C(F)(F)F)cc1	0.6	-7.4	-7.5	-0.2	1.6	0.9
C/C(=N\O)c1sc(-c2ccccc2)nc1C	19.9*	-3.4	5.4	2.3	-2.2	1.6
O=C(COC(=O)c1ccccc1C(=O)OCC(=O)NCCc1c[nH]c2ccccc12)NCCc1c[nH]c2ccccc12	8.1	32.4*	11.8	-4.3	0.2	-38.4
COc1ccc(C(=O)OCC[N+]2(C)CCCCC2)cc1	5.4	-2.0	-8.8	22.2	-7.2	5.1
Cc1cc(C)n2nc(C(=O)N3CCOCC3)nc2n1	-0.2	1.4	8.2	-7.1	-0.3	-3.3
O=C(CSc1nnc(Cc2ccccc2)o1)c1cc(F)ccc1F	0.4	2.6	-5.7	7.5	-0.9	21.1*
COc1ccccc1NC(=O)c1ccc(NC(=O)COC(=O)C2(C)CC2(Cl)Cl)cc1 (stereo unspecified)	10.4	28.8*	3.8	7.9	1.8	-19.2
COc1ccccc1N(C(=O)c1ccco1)C(C(=O)NC1CCCCC1)c1cc(OC)c(OC)c(OC)c1 (stereo unspecified)	-0.4	11.6	-5.5	13.2	-3.5	1.0
Cc1ccc(C)c(C(=O)COC(=O)c2nn(C)c(=O)c3ccccc23)c1	6.0	10.5	-8.6	-0.1	0.0	-8.2
COc1ccc(NC(=O)CC(NCc2ccccn2)C(=O)O)cc1 (stereo unspecified)	17.9*	-1.0	2.8	19.8	-1.4	-1.6
Cc1ccc(C(=O)NNC(=S)NC(=O)c2ccccc2)cc1	70.3*	30.2*	26.7*	-30.5	66.5*	-30.3
CCCCCCCCCCOC(=O)Cn1c(COc2ccc(OC)cc2)[n+](C)c2ccccc21	6.6	27.7*!	13.4	-2.1	-7.4	-13.7
COc1ccc(C(=O)N/N=C2\SCC(=O)N2Cc2ccc3c(c2)OCO3)c(OC)c1	-0.1	30.6*	-0.5	4.5	-3.1	-8.4
Cn1cc(S(=O)(=O)N2CCc3ccccc32)cc1C(=O)Nc1ccc(Cl)cc1	0.2	-8.6	-0.2	0.2	0.6	6.3
SMILES	M1 ag parental	CHRM5 antagonist	CHO-K1 Ca antag	CHO-K1 Ca PAM	CHRM5 agonist	CHRM5 PAM
COc1cc(OC)cc(C(=O)N2CCN(S(C)(=O)=O)CC2)c1	0.2	-6.8	-5.5	15.0	-5.3	31.4*
COc1ccc(N2CCN(c3cc(C)c4ccccc4n3)CC2)cc1	2.5	9.6	1.2	5.2	11.3	4.1
Cc1ccc(CC2(OCCN(C)C)CCC(C(C)(C)C)CC2)cc1 (stereo unspecified)	6.2	2.8	-3.2	16.8	8.5	6.2
Cn1c(NNC(=O)/C=C/c2ccc3c(c2)OCO3)cc(=O)n(C)c1=O	0.5	1.6	-13.0	17.0	0.2	4.0
COc1ccc(NS(=O)(=O)c2ccc(NC(=S)NCC3CCCO3)cc2)cc1 (stereo unspecified)	8.3	27.0*	-6.9	3.7	3.3	-8.9
COc1cccc(-c2ccc3c(c2)C2CC3CCN2C(=O)c2ccc(Cl)cc2)c1 (stereo unspecified)	0.6	-0.2	-19.2	7.9	2.2	-6.5
CC(C)S(=O)(=O)c1csc(C(=O)Nc2ccc(F)cc2)c1N	21.4*	-8.1	4.3	13.8	-2.1	2.1
CCOc1ccc(N(CC(=O)Nc2ccccc2OC)S(=O)(=O)c2ccccc2)cc1	17.5*	-2.3	2.6	10.6	-5.4	-0.8
COC(=O)c1c(-c2ccc(OC)c(OC)c2)csc1N	0.8	-4.3	-1.9	11.0	-3.4	43.7*
COc1ccccc1NC(=O)C(=O)NNC(=O)COc1ccc2ccccc2c1	-0.1	1.4	-22.8	14.0	-4.3	-2.2
Cc1n[nH]c(C)c1CCCCOc1ccccc1[N+](=O)[O-]	8.6	34.5*	17.2	-13.5	-6.4	-23.5
C/C(CC(=O)NCCc1ccccc1)=N\NC(=O)COc1ccc(Br)cc1	2.2	13.4	-6.8	13.9	-2.3	-4.2
COc1ccc(-c2cc(CNC(C)=O)on2)cc1	1.2	-7.8	-12.1	10.0	-3.5	-0.8
Cc1ccc(S(=O)(=O)N2C[C@H]3C(=O)C[C@@H](c4ccccc4)N(S(=O)(=O)c4ccc(C)cc4)[C@H]3C[C@H]2c2cccs2)cc1	0.2	-1.9	0.7	7.1	3.7	-0.4
O=C(c1ccc([N+](=O)[O-])o1)N1CCN(c2nc3c(F)cc(F)cc3s2)CC1	1.8	0.5	23.8*	-9.9	-3.0	0.4
N#C/C(=N\Nc1ccc(S(=O)(=O)N2CCc3ccccc32)cc1)C(N)=S	9.7	20.6	19.9	4.3	3.7	-19.0
O=C(N/C(=C/c1cccc([N+](=O)[O-])c1)C(=O)N1CCCCCC1)c1cccs1	0.9	-2.2	-12.1	14.3	0.3	-0.1
O=C(O)c1cccc2c1/C(=N/O)c1ccccc1-2	0.7	-11.8	-17.5	13.5	3.8	20.5*
O=C(CCc1ccccc1)N=C1SC2CS(=O)(=O)CC2N1c1ccccc1 (stereo unspecified)	0.4	0.0	4.5	-8.9	-2.6	-0.2
Cn1c(=O)n(-c2ccc(Cl)cc2)c(=O)c2c3c(sc21)COC(C)(C)C3	0.1	-4.8	0.5	1.8	1.6	10.7
CC(=O)Oc1ccc2c3c(c(=O)oc2c1)CCCC3	0.1	-0.1	-7.4	7.0	2.1	2.4
Cc1ccc(S(=O)(=O)Nc2ccccc2C(=O)Nc2nc(-c3ccc(F)cc3)cs2)cc1	15.9*	37.8*	25.8*	4.7	6.4	-18.0
